An excerpt weighted towards active compounds, which were near 2.3% of everything screened.
TRPC6 act – activators of mouse TRPC6 channel | Q61143 | HEK293-TRPC6 membrane potential dye fluorescence; hits give high values | B-score at 10 µM | 310,000 compounds, 0.13% hits | AID 2550;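 active = B-score of the integrated fluorescence ratio above library mean plus 3 SD, and starting fluorescence ratio within library mean plus 5 SD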;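 note: higher score means more depolarization so channel activation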
TRPC4 act – TRPC4 (mouse) channel activation. Q9QUQ5. HEK293 TRPC4beta/mu-opioid, Fluo4 calcium fluorescence; hits give high values. B-score at 10 µM. 310,000 compounds, 0.49% hits. AID 2237;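 active = B-score above 5 SD of library B-scores, and initial fluorescence ratio not above library mean plus 5 SD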;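 note: positive B-score marks a calcium rise read as TRPC4 activation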
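Assay system: HEK293 stable line with TRPC4beta plus mu-opioid receptor. Times: dye 45 min RT, read 110 s. Measured by: kinetic Fluo4 calcium fluorescence. Measure: B score of integrated ratio. Controls: assay buffer as low control, maximal DAMGO as high control.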
TRPC4 PAM – allosteric potentiators of mouse TRPC4 channel. B-score at 10 µM. HEK293 TRPC4beta/mu-opioid, DAMGO EC20, Fluo-4 Ca2+ flux; hits give high values. 310,000 compounds, 0.42% hits. AID 2227;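 active = B-score of calcium response area above 5 SD of library B-scores, with initial fluorescence ratio within 5 SD of library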;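 note: B-score of integrated fluorescence ratio over time as area under calcium response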
TRPC4 inh – blocks the mouse TRPC4 cation channel. Q9QUQ5. HEK293 TRPC4beta/mu-opioid, DAMGO-evoked Fluo4 calcium flux; hits give low values. B-score at 10 µM. 300,000 compounds, 0.39% hits;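 active = B-score over 3 SD under the library average, no early fluorescence shift, positive overall ratio signal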
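Material: HEK293 cells with stable TRPC4beta plus mu-opioid receptor expression / Probe or stimulus: DAMGO in two steps, submaximal then maximal / Compound: single concentration per test compound / Technique: kinetic Fluo4 fluorescence imaging of calcium influx / Read-out: per-well B score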
TRPC6 inhibitor – inhibitors of mouse TRPC6 channel | Q61143 | HEK293-TRPC6, membrane potential dye, ACh-evoked depolarization; hits give low values | B-score at 10 µM | 310,000 compounds, 1.1% hits | AID 2553;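 active = B-score under library mean minus 3 SD, initial fluorescence not abnormally high, positive integrated signal ratio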;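 note: B-score derived from integrated fluorescence ratio over the kinetic read; more negative B-score means stronger inhibition of depolarization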
The depositor's hits bear a star; i = inactive.

SMILES | TRPC6 act | TRPC4 act | TRPC4 PAM | TRPC4 inh | TRPC6 inhibitor
Cc1ccc[n+](Cc2ccc([N+](=O)[O-])cc2)c1 | i | i | i | i | i
COc1cc(CN2CCCC(C(=O)c3ccc4c5c(cccc35)CC4)C2)cc(OC)c1O (stereo not drawn) | i | 44* | i | i | i
Cc1cccc2c1-c1sc(C(=O)NCCCN3CCCC(C)C3)cc1CO2 (stereo not drawn) | i | 48* | i | i | i
COc1ccc(N(C=O)C(C(=O)Nc2c(C)cccc2C)c2ccccc2)cc1 (stereo not drawn) | i | i | i | i | i
Cc1nn(CC(=O)O)c(C)c1C | i | i | i | i | i
Cc1ccc(NC(=O)CCCC2CCCCC2)c(O)c1 | i | i | i | i | i
CN1CCN(CC#CCn2c3ccccc3c3ccccc32)CC1 | i | i | 16* | i | i
COc1ccc(-c2nnc(NC(=O)c3ccc(S(=O)(=O)N(C)CC4CCCO4)cc3)o2)c(OC)c1 (stereo not drawn) | i | i | i | i | i
Cc1ccsc1C(C(=O)NC(C)(C)C)N(Cc1ccco1)C(=O)c1csnn1 (stereo not drawn) | i | i | i | i | i
Cc1cc(OCC(=O)NNC(=S)NC(=O)c2ccc(Br)o2)ccc1Cl | i | i | 16* | i | i
CC1CCN(C(C(=O)NC2CCCCC2)c2cc3c(cc2[N+](=O)[O-])OCO3)CC1 (stereo not drawn) | i | i | 11* | i | i
COc1cccc(C(=O)NNC(=O)C(=O)Nc2ccc(OC)cc2OC)c1 | i | i | i | i | i
N/C(Cc1cccc2ccccc12)=N\OC(=O)c1cccs1 | i | i | i | -6* | i
Cc1ccc(C)c(N2CCN(C(=O)C3CCCN(c4ncnc5c4nc4n5CCCCC4)C3)CC2)c1 (stereo not drawn) | i | i | 15* | i | i
Nc1nc2ccccc2n1CCOc1ccc(Cl)cc1 | i | i | i | -7* | i
CCOc1cc(CNCc2cccs2)ccc1OCC(=O)NC(C)(C)C | i | i | i | -6* | i
COc1cccc(-n2c(CCn3nc(C)c([N+](=O)[O-])c3C)n[nH]c2=S)c1 | i | i | i | i | i
NCCCn1c(C(=O)c2cc(Cl)c(N)c(Cl)c2)c2ccccc2[n+]1[O-] | i | 178* | i | i | i
CC(=O)N1N=C(c2c(-c3ccccc3)c3cc(Br)ccc3[nH]c2=O)CC1c1ccco1 (stereo not drawn) | i | i | i | i | i
CCOc1ccc(NS(=O)(=O)c2ccc(C(=O)NCc3ccccn3)cc2)cc1 | i | 44* | i | i | i
CC(C)C(NC(=O)c1ccco1)C(=O)NCC(c1ccco1)N(C)C (stereo not drawn) | i | i | i | i | i
Nc1nc(N)n(-c2ccccc2)c(=Nc2ccccc2)n1 | i | i | i | i | i
Cc1cc(NC(=O)C(C)SCC(=O)N(Cc2ccccc2)c2ccccc2)no1 (stereo not drawn) | i | i | i | -7* | i
Cc1ccc2c(C)c(C(=O)N3CCN(c4cnccn4)CC3)oc2c1C | i | i | i | i | i
Fc1ccc(-n2cc(-c3ccccc3)c3c(N4CCOCC4)ncnc32)cc1 | i | i | 15* | i | i
SMILES | TRPC6 act | TRPC4 act | TRPC4 PAM | TRPC4 inh | TRPC6 inhibitor
COc1ccc(C2CC(=O)c3cnc(N4CCN(Cc5ccccc5)CC4)nc3C2)cc1 (stereo not drawn) | i | i | 19* | i | i
CCn1c(NCc2ccco2)nc2ccccc21 | i | i | 54* | i | i
Cc1ccc(Cn2c(C3CCCN3c3nc(-c4ccc(F)cc4)cs3)nc3cc(Cl)c(Cl)cc32)cc1 (stereo not drawn) | i | i | i | i | i
COc1ccc(OC)c(S(=O)(=O)N2CCCC(C(=O)NCCN3CCOCC3)C2)c1 (stereo not drawn) | i | i | i | i | i
N=c1oc2cc(O)ccc2cc1C(=O)Nc1ccc(Cl)cc1 | i | i | i | i | i
CC1CCN(CCNC(=O)C2CCCN(S(=O)(=O)c3cccc4nsnc34)C2)CC1 (stereo not drawn) | i | i | 12* | i | i
O=S(=O)(NCC1(N2CCOCC2)CCCCC1)c1ccc(Cl)cc1C(F)(F)F | i | 47* | i | i | i
COc1cc2ccccc2cc1C(=O)NCC(c1cccs1)N(C)C (stereo not drawn) | i | 179* | i | i | i
Cc1cc(C(=O)Nc2ccccc2C(=O)O)oc1C | i | i | i | i | i
COc1ccc(Cl)cc1NC(=O)C/C(C)=N/NC(=O)COc1ccc(C)cc1 | i | i | i | i | i
COc1ccc(Cl)cc1C(=O)NCC(c1ccco1)N(C)C (stereo not drawn) | i | i | i | i | i
CC(C)Cc1ccc(CN2CCCC(NC(=O)CCN3CCCCC3=O)C2)cc1 (stereo not drawn) | i | i | i | i | i
CCOC(=O)c1c(NCCN(C)C)c2ccccc2[nH]c1=O | i | i | i | i | i
Cc1csc2c(N3CCN(C(=O)NC(C)(C)C)CC3)ncnc12 | i | 84* | i | i | i
Cc1nn(-c2cccc(Cl)c2)c2nc(-c3ccco3)cc(C(=O)O)c12 | i | i | i | i | i
CN(CCNC(=O)CCCOc1cc(=O)n(C)c2ccccc12)Cc1ccccc1 | i | 99* | i | i | i
Fc1ccc(CN2CCC(Cc3ccccc3)CC2)cc1F | i | i | i | -6* | i
CC1Cc2cc(S(=O)(=O)N3CCC(C(=O)N4CCN(c5ccccc5F)CC4)CC3)ccc2N1C(=O)C1CC1 (stereo not drawn) | i | i | i | i | i
CCN1CCN(C(=O)C2CCN(c3nnc(C)c4c(C)n(-c5ccc(C)cc5)nc34)CC2)CC1 | i | i | i | -5* | i
O=C(N/N=C/c1ccsc1)c1ccc2ccccc2n1 | i | i | 17* | i | i
CCN(CCNC(=O)Nc1ccc(Cl)cc1)c1ccccc1 | i | i | i | i | i
CN1CCCN(C(=O)c2cc(-c3ccc(Cl)c(Cl)c3Cl)nc3ccccc23)CC1 | i | 52* | i | i | i
OCC1(CCc2ccccc2)CCN(Cc2c(F)ccc(F)c2F)CC1 | i | i | i | i | i
Cc1cc(C)c(N=C2SCC(=O)N2Cc2ccco2)c(C)c1 | i | i | i | -5* | i

Screening data (PubChem)
